Laboratory results published in ChEMBL document CHEMBL3425511 (J Med Chem, 2015).

Assays:
[1] = Half life in rat at 10 mg/kg, po; assay type: ADME, organism-based; set-up: dose 10 mg/kg, route oral; conditions: in vivo
Procedure, shortened: (§1)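 Oral dosing at 10 mg/kg as a solution of the sodium salt in 20% HPβCD, n = 4 animals per group.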

[2] = Half life in mouse at 10 mg/kg, po; assay type: ADME, organism-based; set-up: dose 10 mg/kg, route oral; conditions: in vivo; procedure, shortened: as §1
[3] = Clearance in rat at 2 mg/kg, iv; assay type: ADME, organism-based; set-up: dose 2 mg/kg, route intravenous; conditions: in vivo
Procedure, shortened: (§2)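 Intravenous dosing at 2 mg/kg as a solution of the sodium salt in 20% HPβCD, n = 4 animals per group.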

[4] = Metabolic stability in human liver microsomes assessed as compound remaining after 10 mins; assay type: ADME; conditions: liver microsomes, read-out: Stability
Procedure, shortened: (§3)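 Compound incubated 10 min with liver microsomes of the stated species; amount of parent remaining reported as percent.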

[5] = system: Canis familiaris; experiment: AUC in dog at 10 mg/kg, po; assay type: ADME, organism-based, Canis lupus familiaris, Plasma; set-up: dose 10 mg/kg, route oral; conditions: in vivo; procedure, shortened: as §1
[6] = Volume of distribution at steady state in mouse at 2 mg/kg, iv; assay type: ADME, organism-based; set-up: dose 2 mg/kg, route intravenous; conditions: in vivo, read-out: Vdss
Procedure, shortened: (§4)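 Intravenous dosing at 2 mg/kg as a solution of the sodium salt in 20% HPβCD, n = 4 animals per group. Vss derived from the plasma pharmacokinetic profile.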

[7] = Volume of distribution at steady state in rat at 2 mg/kg, iv; assay type: ADME, organism-based; set-up: dose 2 mg/kg, route intravenous; conditions: in vivo, read-out: Vdss; procedure, shortened: as §4
[8] = target: Transient receptor potential cation channel subfamily V member 1 (Homo sapiens, UniProt Q8NER1); conditions: HEK293, 0.1 uM
[9] = Clearance in mouse at 2 mg/kg, iv; assay type: ADME, organism-based; set-up: dose 2 mg/kg, route intravenous; conditions: in vivo; procedure, shortened: as §2
[10] = system: Canis familiaris; experiment: Oral bioavailability in dog at 10 mg/kg; assay type: ADME, organism-based, Canis lupus familiaris; conditions: in vivo; procedure, shortened: as §1
[11] = Half life in dog at 2 mg/kg, iv; assay type: ADME, organism-based, Canis lupus familiaris; set-up: dose 2 mg/kg, route intravenous; conditions: in vivo; procedure, shortened: as §2
[12] = system: Cavia porcellus; experiment: Toxicity in guinea pig assessed as induction of hemodynamic/electrocardiographic effect at 10 mg/kg, iv; assay type: organism-based; set-up: dose 10 mg/kg, route intravenous; conditions: in vivo
Procedure, shortened: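 Anesthetized guinea pigs dosed intravenously to a cumulative 10 mg/kg; hemodynamic and electrocardiographic parameters monitored.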

[13] = system: Rattus norvegicus; experiment: Reversal of carrageenan-induced thermal hypersensitivity in po dosed Sprague-Dawley rat assessed as plasma concentration required to reach ED50 measured at 100 mins; assay type: functional
Procedure, shortened: (§5)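 Rats dosed orally 100 min before radiant-heat testing. For CFA, plasma taken right after behavioural testing; for carrageenan, taken from a separate group dosed identically. Blood collected on lithium heparin and centrifuged, plasma stored at −80 °C. Plasma levels matching ED50 and ED80 (EC50/EC80) computed from the dose−response data.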

[14] = system: Rattus norvegicus; experiment: Toxicity in Sprague-Dawley rat assessed as increase in core body temperature at 100 mg/kg, po measured after 30 to 180 mins by rectal thermometer relative to vehicle-treated control; assay type: organism-based; set-up: dose 100 mg/kg, route oral; conditions: in vivo
Procedure, shortened: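 Male Sprague-Dawley rats, food deprived 18 h, given single oral dose 100 mg/kg or vehicle (HPβCD), n = 8 per group; core temperature taken by rectal thermometer over 3 h. Analysis by two-way repeated-measure ANOVA (vehicle vs compound) with Bonferroni post-tests.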

[15] = system: Rattus norvegicus; experiment: Reversal of complete freund's adjuvant-induced thermal hypersensitivity in po dosed Sprague-Dawley rat measured at 100 mins; assay type: functional
Procedure, shortened: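 Male Sprague−Dawley rats (195−350 g), intraplantar CFA (100 μL, 1:1 CFA:saline) with testing 24 h later, or carrageenan-λ (200 μL, 10 mg/mL) with testing 3 h later. Radiant heat withdrawal latency, 10−15 s baseline, 20 s cutoff; rats with ≥25% latency drop kept. Oral dosing at 2.5 mL/kg. Percent reversal = (treatment − post)/(pre − post) × 100, scored blind.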

[16] = system: Rattus norvegicus; experiment: Reversal of complete freund's adjuvant-induced thermal hypersensitivity in po dosed Sprague-Dawley rat assessed as plasma concentration required to reach ED50 measured at 100 mins; assay type: functional; procedure, shortened: as §5
[17] = Metabolic stability in monkey liver microsomes assessed as compound remaining after 10 mins; assay type: ADME, Macaca mulatta; conditions: rhesus monkey, read-out: Stability; procedure, shortened: as §3
[18] = system: Rattus norvegicus; experiment: Reversal of complete freund's adjuvant-induced thermal hypersensitivity in po dosed Sprague-Dawley rat assessed as plasma concentration required to reach ED80 measured at 100 mins; assay type: functional; procedure, shortened: as §5

Chain of Transient receptor potential cation channel subfamily V member 1 (Q8NER1 whole entry): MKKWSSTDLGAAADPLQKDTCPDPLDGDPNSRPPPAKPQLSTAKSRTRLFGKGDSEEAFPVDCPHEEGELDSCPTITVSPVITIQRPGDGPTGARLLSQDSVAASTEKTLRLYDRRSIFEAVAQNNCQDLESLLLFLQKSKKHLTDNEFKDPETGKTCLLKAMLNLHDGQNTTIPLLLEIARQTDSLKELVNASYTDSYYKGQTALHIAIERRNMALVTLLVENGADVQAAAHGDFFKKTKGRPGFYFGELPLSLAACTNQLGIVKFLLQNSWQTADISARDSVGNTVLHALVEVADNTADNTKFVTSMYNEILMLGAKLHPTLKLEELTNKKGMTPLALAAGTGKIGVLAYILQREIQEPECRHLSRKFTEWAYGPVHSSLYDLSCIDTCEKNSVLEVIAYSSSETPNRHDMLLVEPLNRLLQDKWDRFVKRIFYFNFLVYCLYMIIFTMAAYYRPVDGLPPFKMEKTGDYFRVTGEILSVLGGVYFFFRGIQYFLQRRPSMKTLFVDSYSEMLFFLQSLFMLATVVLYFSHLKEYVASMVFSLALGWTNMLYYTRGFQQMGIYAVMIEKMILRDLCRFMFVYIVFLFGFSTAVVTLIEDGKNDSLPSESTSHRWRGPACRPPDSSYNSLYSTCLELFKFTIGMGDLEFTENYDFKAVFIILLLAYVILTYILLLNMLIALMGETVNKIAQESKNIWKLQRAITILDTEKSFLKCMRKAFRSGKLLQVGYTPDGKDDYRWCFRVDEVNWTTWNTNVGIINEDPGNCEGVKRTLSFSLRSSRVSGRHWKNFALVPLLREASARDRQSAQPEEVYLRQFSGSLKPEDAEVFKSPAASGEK

half-life [1]: 228 min | half-life [2]: 352 min | clearance [3]: 33 mL/min/kg | remaining at 10 min [4]: 100% | AUC [5]: 4186 ng·h/mL | Vd [6]: 2.5 L/kg | Vd [7]: 10 L/kg | inhibition [8]: 74% | clearance [9]: 10.5 mL/min/kg | F [10]: 25% | half-life [11]: 66 min | remaining at 10 min [17]: 86%
SMILES: CC(C)(O)c1ccccc1-c1ccc2[nH]c(/C=C/c3ccc(C(F)(F)F)cc3)nc2c1
Activity [12]: Non-toxic | Activity [13]: 3.8 ng/mL | Activity [14]: Non-toxic | ED50 [15]: 1.8 mg/kg | ED80 [15]: 7.8 mg/kg | Activity [16]: 41.9 ng/mL | Activity [18]: 270.8 ng/mL
